pIC50: −log10 of the molar value. Active and inactive are the calls of the source. The calls are words filed in the database; no cut-off is given here.
Assays:
[1] = molecular target: Acetylcholinesterase (Anopheles gambiae) (UniProt Q869C3); assay: Inhibition of recombinant full length Anopheles gambiae AChE1 expressed in baculovirus-infected Sf9 insect cells at 1 mM using acetylthiocholine iodide as substrate measured over 60 secs by Ellman's method
In short: (§1)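 Secreted, non-purified recombinant enzyme in growth medium, tested as enzyme source. Ellman assay at 30 °C in 0.1 M phosphate buffer pH 7.4 with 0.2 mM DTNB and 1 mM acetylthiocholine iodide; A412 followed over 60 s. Compound (100 mM DMSO stock) tested at eight concentrations, maximum 1 mM. Activity set relative to eight uninhibited controls per plate; IC50 from three-parameter variable-slope fit; 2-3 independent replicates.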

Aedes aegypti [2] = assay: Inhibition of recombinant full length Aedes aegypti AChE1 expressed in baculovirus-infected Sf9 insect cells at 1 mM using acetylthiocholine iodide as substrate measured over 60 secs by Ellman's method; in short: as §1
[3] = molecular target: Acetylcholinesterase (Anopheles gambiae) (UniProt Q869C3); assay: (§2) Inhibition of recombinant full length Anopheles gambiae AChE1 expressed in baculovirus-infected Sf9 insect cells using acetylthiocholine iodide as substrate measured over 60 secs by Ellman's method
Acetylcholinesterase [4] = molecular target: T1, Acetylcholinesterase (Anopheles gambiae, UniProt Q869C3); assay: as §2
Acetylcholinesterase [5] = molecular target: Acetylcholinesterase (Anopheles gambiae, UniProt Q869C3, G122S); assay: Inhibition of recombinant full length Anopheles gambiae AChE1 G122S mutant expressed in baculovirus-infected Sf9 insect cells using acetylthiocholine iodide as substrate measured over 60 secs by Ellman's method
[6] = Selectivity ratio of IC50 for recombinant human AChE expressed in HEK293F cells to IC50 for recombinant full length Anopheles gambiae AChE1 expressed in baculovirus-infected Sf9 insect cells
In short: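 Ratio of the hAChE IC50 divided by the higher of the AgAChE1 or AaAChE1 IC50. Each IC50 came from an Ellman assay (1 mM acetylthiocholine, 0.2 mM DTNB, pH 7.4, 30 °C) with eight concentrations up to 1 mM, using 2-3 replicates.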

[7] = (§3) Inhibition of recombinant full length Aedes aegypti AChE1 expressed in baculovirus-infected Sf9 insect cells using acetylthiocholine iodide as substrate measured over 60 secs by Ellman's method; in short: as §1
Aedes aegypti [8] = assay: as §3; in short: as §1
Acetylcholinesterase [9] = molecular target: T2, Acetylcholinesterase (Homo sapiens, UniProt P22303); assay: Inhibition of recombinant human AChE expressed in HEK293F cells using acetylthiocholine iodide as substrate measured over 60 secs by Ellman's method; parameters: species or system HEK293
[10] = test system: Acetylcholinesterase (Anopheles gambiae), Q869C3 [G122S]; assay: Inhibition of recombinant full length Anopheles gambiae AChE1 G122S mutant expressed in baculovirus-infected Sf9 insect cells up to 1 mM using acetylthiocholine iodide as substrate measured over 60 secs by Ellman's method; in short: as §1
Aedes aegypti [11] = assay: Insecticidal activity against five days old adult Aedes aegypti Mombasa assessed as mortality at 100 mM applied topically on upper part of pronotum after 48 hrs (reference value: 7 to 8%); assay type: functional; details: topical
Anopheles gambiae [12] = assay: Insecticidal activity against five days old adult Anopheles gambiae Kisumu assessed as mortality at 1 nmol applied topically on upper part of pronotum after 24 hrs; assay type: functional
Aedes aegypti [13] = assay: Insecticidal activity against 3rd instar larvae of Aedes aegypti Mombasa assessed as mortality at 500 uM administered via de-chlorinated tap water after 48 hrs (reference value: 0 to 2%); assay type: functional
Anopheles gambiae [14] = assay: Insecticidal activity against five days old adult Anopheles gambiae Kisumu assessed as mortality at 2 mM applied topically on upper part of pronotum after 48 hrs (reference value: 13 to 38%); assay type: functional; details: topical
Anopheles gambiae [15] = assay: Insecticidal activity against five days old adult Anopheles gambiae Kisumu assessed as mortality at 10 mM applied topically on upper part of pronotum after 24 hrs (reference value: 8 to 16%); assay type: functional; details: topical
Acetylcholinesterase [16] = molecular target: T1, Acetylcholinesterase; assay: Inhibition of AChE1 in Anopheles gambiae body extract using acetylthiocholine iodide as substrate measured over 60 secs by Ellman's method
Anopheles gambiae [17] = assay: Insecticidal activity against five days old adult Anopheles gambiae Kisumu assessed as mortality at 10 nmol applied topically on upper part of pronotum after 24 hrs; assay type: functional
Aedes aegypti [18] = assay: Insecticidal activity against 3rd instar larvae of Aedes aegypti Mombasa assessed as mortality at 50 uM administered via de-chlorinated tap water after 24 hrs; assay type: functional
In short: (§4)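 Kenyan strains were reared at 27-28 °C, about 80% humidity, 12/12 h light. Per compound and concentration, 25 third-instar larvae were placed in 100 ml de-chlorinated water containing the compound and kept under insectary conditions. The negative control was plain water; the positive control was propoxur at 25 µM. Mortality was scored at 24 h; 75 treated and 50 control larvae in total.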

Aedes aegypti [19] = assay: Insecticidal activity against 3rd instar larvae of Aedes aegypti Mombasa assessed as mortality at 500 uM administered via de-chlorinated tap water after 24 hrs; assay type: functional; in short: as §4
Acetylcholinesterase [20] = molecular target: T1, Acetylcholinesterase; assay: Inhibition of AChE1 in Anopheles gambiae head extract using acetylthiocholine iodide as substrate measured over 60 secs by Ellman's method
Aedes aegypti [21] = assay: Insecticidal activity against five days old adult Aedes aegypti Mombasa assessed as mortality at 10 mM applied topically on upper part of pronotum after 24 hrs (reference value: 3 to 15%); assay type: functional; details: topical
Anopheles gambiae [22] = assay: Insecticidal activity against 3rd instar larvae of Anopheles gambiae Kisumu assessed as mortality at 500 uM administered via de-chlorinated tap water after 24 hrs; assay type: functional; in short: as §4
Anopheles gambiae [23] = assay: Insecticidal activity against five days old adult Anopheles gambiae Kisumu assessed as mortality at 2 mM applied topically on upper part of pronotum after 24 hrs (reference value: 3 to 17%); assay type: functional; details: topical
Aedes aegypti [24] = assay: Insecticidal activity against 3rd instar larvae of Aedes aegypti Mombasa assessed as mortality at 50 uM administered via de-chlorinated tap water after 48 hrs (reference value: 0 to 4%); assay type: functional
Anopheles gambiae [25] = assay: Insecticidal activity against five days old adult Anopheles gambiae Kisumu assessed as mortality at 100 mM applied topically on upper part of pronotum after 48 hrs (reference value: 15 to 24%); assay type: functional; details: topical
Aedes aegypti [26] = assay: Insecticidal activity against five days old adult Aedes aegypti Mombasa assessed as mortality at 100 mM applied topically on upper part of pronotum after 24 hrs (reference value: 3%); assay type: functional; details: topical
Anopheles gambiae [27] = assay: Insecticidal activity against five days old adult Anopheles gambiae Kisumu assessed as mortality at 0.2 nmol applied topically on upper part of pronotum after 24 hrs; assay type: functional
Anopheles gambiae [28] = assay: Insecticidal activity against 3rd instar larvae of Anopheles gambiae Kisumu assessed as mortality at 500 uM administered via de-chlorinated tap water after 48 hrs; assay type: functional
Aedes aegypti [29] = assay: Insecticidal activity against five days old adult Aedes aegypti Mombasa assessed as mortality at 0.2 nmol applied topically on upper part of pronotum after 24 hrs; assay type: functional
Anopheles gambiae [30] = assay: Insecticidal activity against 3rd instar larvae of Anopheles gambiae Kisumu assessed as mortality at 50 uM administered via de-chlorinated tap water after 24 hrs; assay type: functional; in short: as §4
Aedes aegypti [31] = assay: Insecticidal activity against five days old adult Aedes aegypti Mombasa assessed as mortality at 1 nmol applied topically on upper part of pronotum after 24 hrs; assay type: functional
Anopheles gambiae [32] = assay: Insecticidal activity against five days old adult Anopheles gambiae Kisumu assessed as mortality at 100 mM applied topically on upper part of pronotum after 24 hrs (reference value: 9 to 10%); assay type: functional; details: topical
Aedes aegypti [33] = assay: Insecticidal activity against five days old adult Aedes aegypti Mombasa assessed as mortality at 2 mM applied topically on upper part of pronotum after 48 hrs (reference value: 3 to 12%); assay type: functional; details: topical
Aedes aegypti [34] = assay: Insecticidal activity against five days old adult Aedes aegypti Mombasa assessed as mortality at 10 mM applied topically on upper part of pronotum after 48 hrs (reference value: 3 to 15%); assay type: functional; details: topical
Anopheles gambiae [35] = assay: Insecticidal activity against 3rd instar larvae of Anopheles gambiae Kisumu assessed as mortality at 50 uM administered via de-chlorinated tap water after 48 hrs; assay type: functional
Aedes aegypti [36] = assay: Insecticidal activity against five days old adult Aedes aegypti Mombasa assessed as mortality at 2 mM applied topically on upper part of pronotum after 24 hrs (reference value: 2 to 10%); assay type: functional; details: topical
Aedes aegypti [37] = assay: Insecticidal activity against five days old adult Aedes aegypti Mombasa assessed as mortality at 10 nmol applied topically on upper part of pronotum after 24 hrs; assay type: functional
Anopheles gambiae [38] = assay: Insecticidal activity against five days old adult Anopheles gambiae Kisumu assessed as mortality at 10 mM applied topically on upper part of pronotum after 48 hrs (reference value: 14 to 22%); assay type: functional; details: topical
Acetylcholinesterase [39] = molecular target: T2, Acetylcholinesterase; assay: Inhibition of recombinant human AChE expressed in HEK293F cells up to 1 mM using acetylthiocholine iodide as substrate measured over 60 secs by Ellman's method; details: HEK293; in short: as §1

## NS(=O)(=O)c1ccc(NC(=S)NCCN2CCCCC2)cc1
[1]
  inhibition: 70%
Aedes aegypti [2]
  inhibition: 70%
[3]
  inhibition: Dose-dependent effect
Acetylcholinesterase [4]
  pIC50: 5.11
Acetylcholinesterase [5]
  pIC50: 4.48
[6]
  Ratio IC50: 12
[7]
  pIC50: 5.26
Aedes aegypti [8]
  inhibition: Dose-dependent effect
Acetylcholinesterase [9]
  pIC50: 4.05

## NS(=O)(=O)c1ccc(NC(=S)NCCN2CCOCC2)cc1
Acetylcholinesterase [4]
  pIC50: < 3.70
[7]
  pIC50: < 3.70
[10]
  inhibition: inactive
Acetylcholinesterase [9]
  pIC50: < 3.70

## COc1ccccc1NC(=S)NCCN(C)C
Aedes aegypti [11]
  mortality at 100000 µM: 18%
[1]
  inhibition: 50%
Anopheles gambiae [12]
  mortality: 0%
Aedes aegypti [13]
  mortality at 500 µM: 7%
Anopheles gambiae [14]
  mortality at 2000 µM: 23%
Anopheles gambiae [15]
  mortality at 10000 µM: 9%
Acetylcholinesterase [16]
  pIC50: 5.12
Aedes aegypti [2]
  inhibition: 50%
Anopheles gambiae [17]
  mortality: 57%
Aedes aegypti [18]
  mortality at 50 µM: 7%
Aedes aegypti [19]
  mortality at 500 µM: 5%
Acetylcholinesterase [20]
  pIC50: 5.15
Aedes aegypti [21]
  mortality at 10000 µM: 10%
Anopheles gambiae [22]
  mortality at 500 µM: 3%
Anopheles gambiae [23]
  mortality at 2000 µM: 16%
Aedes aegypti [24]
  mortality at 50 µM: 7%
[3]
  inhibition: Dose-dependent effect
Acetylcholinesterase [4]
  pIC50: 5.15
Acetylcholinesterase [5]
  pIC50: 4.30
Anopheles gambiae [25]
  mortality at 100000 µM: 73%
[6]
  Ratio IC50: 17
Aedes aegypti [26]
  mortality at 100000 µM: 10%
Anopheles gambiae [27]
  mortality: 16%
Anopheles gambiae [28]
  mortality at 500 µM: 3%
[7]
  pIC50: 5.22
Aedes aegypti [8]
  inhibition: Dose-dependent effect
Aedes aegypti [29]
  mortality: 8%
Anopheles gambiae [30]
  mortality at 50 µM: 5%
Aedes aegypti [31]
  mortality: 10%
Anopheles gambiae [32]
  mortality at 100000 µM: 61%
Aedes aegypti [33]
  mortality at 2000 µM: 13%
Aedes aegypti [34]
  mortality at 10000 µM: 15%
Acetylcholinesterase [9]
  pIC50: 3.92
Anopheles gambiae [35]
  mortality at 50 µM: 7%
Aedes aegypti [36]
  mortality at 2000 µM: 8%
Aedes aegypti [37]
  mortality: 10%
Anopheles gambiae [38]
  mortality at 10000 µM: 20%

## CC1CCN(CCNC(=S)Nc2cccc(Cl)c2)CC1
Acetylcholinesterase [4]
  pIC50: < 3.70
Acetylcholinesterase [5]
  pIC50: < 3.70
[7]
  pIC50: < 3.70
Acetylcholinesterase [9]
  pIC50: < 3.70

## CN(C)CCN=C(S)Nc1ccccc1Cl
[6]
  Ratio IC50: > 12

## CN(C)CC/N=C(/S)Nc1ccc(S(N)(=O)=O)cc1
Acetylcholinesterase [4]
  pIC50: 4.13
[6]
  Ratio IC50: > 2.7
[7]
  pIC50: 4.25
[10]
  inhibition: inactive
Acetylcholinesterase [9]
  pIC50: < 3.70

## COc1cc(NC(=S)NCCN2CCOCC2)ccc1Cl
Acetylcholinesterase [4]
  pIC50: < 3.70
Acetylcholinesterase [5]
  pIC50: < 3.70
[7]
  pIC50: < 3.70
Acetylcholinesterase [9]
  pIC50: < 3.70

## CN(C)CCN=C(S)Nc1cccc(Cl)c1
Acetylcholinesterase [4]
  pIC50: 4.02
Acetylcholinesterase [5]
  pIC50: < 3.70
[6]
  Ratio IC50: 1
[7]
  pIC50: 4.08
Acetylcholinesterase [9]
  pIC50: 3.85

## COc1ccc(NC(S)=NCCN2CCOCC2)cc1
Acetylcholinesterase [4]
  pIC50: 4.96
Acetylcholinesterase [5]
  pIC50: < 3.70
[6]
  Ratio IC50: > 18
Acetylcholinesterase [9]
  pIC50: < 3.70

## S=C(NCCN1CCOCC1)Nc1ccc(Cl)cc1
[1]
  inhibition: inactive
Acetylcholinesterase [39]
  inhibition: inactive
Aedes aegypti [2]
  inhibition: inactive
[10]
  inhibition: inactive

## FC(F)(F)c1ccc(NC(=S)NCCN2CCCCC2)cc1
Acetylcholinesterase [4]
  pIC50: < 3.70
Acetylcholinesterase [5]
  pIC50: < 3.70
[7]
  pIC50: < 3.70
Acetylcholinesterase [9]
  pIC50: < 3.70
